# Rows were chosen to be rich in hits. Some 1.9% of all compounds tested hit in one or more screens of this group.
# Runt-CBFb FRET: inhibitors of human RUNX1 Runt domain binding to CBFb; Q01196+Q13951; Cerulean-Runt/Venus-CBFb FRET ratio 530/480, 1 h; inhibition, % at 20 µM; 0.46% of 220,000 active; AID 1496;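 active = inhibition over about 50% at 20 µM in the single-dose screen, limit read from the data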;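 also: 0% = DMSO wells and 100% = excess unlabeled CBFb competitor control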
#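 Assay system: Cerulean-tagged RUNX1 Runt domain (FRET donor) fusion protein / Amount: 100 nM each of Venus-CBFb and Cerulean-Runt domain / Medium: Tris buffer pH 7.5 with salts and BSA / Also added: Venus-CBFb 100 nM / Schedule: 1 h complex formation plus 1 h compound treatment, room temperature / Signal: FRET fluorescence / Read-out: loss of energy transfer signal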
# Hck-Nef inh: blocks Nef-activated human Hck kinase. inhibition, % at 20 µM. Recombinant Hck-YEEI plus Nef, Z-Lyte FRET kinase assay. P08631. 0.68% of 220,000 active;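 active = Hck-Nef kinase inhibition above about 50%, limit read from the data; inactive = inhibition below that limit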;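 also: 0% = DMSO with Hck plus Nef and 100% = Hck alone without Nef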
# Target sequence (P08631 whole entry, looked up): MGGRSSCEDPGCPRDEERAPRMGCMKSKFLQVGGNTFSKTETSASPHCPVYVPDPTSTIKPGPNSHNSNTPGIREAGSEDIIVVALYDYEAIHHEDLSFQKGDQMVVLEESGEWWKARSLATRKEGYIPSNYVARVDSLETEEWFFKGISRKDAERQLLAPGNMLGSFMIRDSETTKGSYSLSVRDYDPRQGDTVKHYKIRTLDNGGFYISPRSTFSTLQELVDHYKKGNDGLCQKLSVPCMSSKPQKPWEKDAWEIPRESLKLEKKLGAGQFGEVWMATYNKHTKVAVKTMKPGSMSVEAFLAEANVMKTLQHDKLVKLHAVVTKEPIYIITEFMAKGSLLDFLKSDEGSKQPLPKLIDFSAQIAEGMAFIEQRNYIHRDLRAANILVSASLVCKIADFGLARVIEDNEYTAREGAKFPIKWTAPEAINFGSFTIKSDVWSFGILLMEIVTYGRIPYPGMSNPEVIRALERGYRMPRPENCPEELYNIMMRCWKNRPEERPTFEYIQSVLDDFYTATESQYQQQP
# RanGTP-Impb inh: inhibitors of RanGTP-importin-beta interaction, primary screen, biochemical, FRET, CFP-Ran, YFP-importin-beta, homogeneous | inhibition, % (concentration not given with the values) | AID 2216 | 1.1% of 300,000 active | cell-free CFP-Ran/YFP-importin-beta FRET ratio;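 active = more than half of the replicate wells show a fall in the fluorescence ratio signal beyond about 16%, limit read from the data, passing the limit was not always enough; inconclusive = exactly half of the replicate wells pass the set limit; inactive = fewer than half of replicates pass the limit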;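 also: 0% = DMSO wells and 100% = Ran loaded with GDP instead of GTP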
# TbHK1 inh: blocks Trypanosoma brucei hexokinase 1 activity. recombinant TbHK1, G6PDH-coupled NADH A340. inhibition, % at 10 µM. 0.11% of 220,000 active. AID 1430;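 active = inhibition of 50% or more in the single-dose primary screen; inactive = inhibition below 50%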
# Runt-SMMHC FRET: blocks binding of human RUNX1 Runt domain to CBFb-SMMHC | Q01196+Q13951 | Cerulean-Runt/Venus-CBFb-SMMHC FRET ratio 530/480, 1 h | inhibition, % at 20 µM | 0.74% of 220,000 active | AID 1434;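 active = mean inhibition across duplicate retests at 20 µM reaching about 50%, limit read from the data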;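 also: 0% = DMSO wells and 100% = wells with excess untagged CBFb-SMMHC; inhibitors lower the FRET ratio by blocking Runt binding to CBFb-SMMHC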
# G6PDH ctr: counter-screen for TbHK1 inhibitors: Leuconostoc G6PDH inhibition. shares compounds with TbHK1 inh. purified G6PDH, NADH absorbance, 1 h. inhibition, % at 10 µM. 7% of 210 active;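 active = at least 50% inhibition in the glucose-6-phosphate dehydrogenase coupled counterscreen; inconclusive = no clear call, values can overlap the other calls; inactive = inhibition below 50%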
# TbHK1 rescreen: T. brucei hexokinase 1 inhibition, rescreen; shares compounds with TbHK1 inh; recombinant TbHK1, G6PDH-coupled NADH A340 absorbance; inhibition, % at 10 µM; 10% of 210 active; AID 2560;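 active = inhibition of at least 50% in both of the two screening runs; inconclusive = at least 50% in one run, below 50% in the other; inactive = inhibition below 50% in both runs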;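 also: 0% and 100% set by the maximum and minimum signal control wells on each plate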
# * marks the source's active call; other numbers are inactive results; ? = inconclusive; / = no result given.
SMILES,Runt-CBFb FRET,Hck-Nef inh,RanGTP-Impb inh,TbHK1 inh,Runt-SMMHC FRET,G6PDH ctr,TbHK1 rescreen
Cc1ccc(CNc2nc(N)c([N+](=O)[O-])c(Nc3ccc(F)cc3)n2)cc1,0,0,19*,-23,4,/,/
CC(C)c1ccc(CNCCCSc2ncccn2)cc1,/,/,6,/,/,/,/
Cc1nc2c3ccccc3nc(NNC(=O)CCC(=O)NCCN3CCN(c4ccccc4)CC3)n2n1,/,/,-3,/,/,/,/
O=[N+]([O-])c1cccc(S(=O)(=O)N2CCCCC2c2cccnc2)c1 (centres undefined),/,/,4,/,/,/,/
COc1ccc2cc(C(N)=O)/c(=N\NC(=O)c3ccccc3)oc2c1,/,/,14,/,/,/,/
Cc1cc(C)n(-c2nc3ccccc3nc2Nc2ccc3c(c2)OCO3)n1,-18,-6,-1,-5,-25,/,/
CCOc1ccc(C(=O)NCC(=O)N2CCc3ccccc3C2)cc1OCC,1,17,0,-2,0,/,/
N=c1c(S(=O)(=O)c2ccc(Br)cc2)cc2c(=O)n3ccccc3nc2n1Cc1ccccc1,/,/,0,/,/,/,/
c1ccc(-c2nc(N3CCNCC3)nc3ccccc23)cc1,20,11,13,3,41,/,/
CCN(CC)c1ccc(/C=c2\sc3nc4ccccc4n3c2=O)c(O)c1,20,68*,135*,6,92*,/,/
COc1ccc(NC(=O)C2CC(=O)N(c3cccc(C)c3C)C2)cc1 (centres undefined),-2,17,-2,56*,3,-6,-1
Cc1ccc(N=Nc2ccc(O)c3ncccc23)cc1C,-2,24,?,-5,-4,/,/
CCOC(=O)Cc1csc(-n2sc3ccccc3c2=O)n1,9,-1,9,66*,/,-22,69*
Cc1occc1C(=O)NCCCCNC(=O)c1ccoc1C,-2,3,-2,6,-1,/,/
CC(NC(=O)CNC(=O)OCc1ccccc1)C(=O)N1CC(O)CC1C(=O)OCc1ccccc1 (centres undefined),1,1,-1,51*,4,-10,-1
C=CCOc1ccccc1C1C2=C(CC(C)(C)CC2=O)Nc2c1c(=O)n(C)c(=O)n2C (centres undefined),24,8,2,-12,46,/,/
COc1cc(CCC(=O)OCC(N)=O)cc(OC)c1OC,-1,-1,3,56*,-1,-6,-5
Cc1ccc(C)c(-n2c3nc(=O)[nH]c(=O)c-3cc3cc([N+](=O)[O-])ccc32)c1,45,4,/,12,12,/,/
CN(CCO)C(=O)CCC(=O)Nc1ccc(S(N)(=O)=O)cc1,1,4,0,60*,-3,-1,6
O=C(Nc1cccc(/C=C/c2nc3ccccc3c(=O)[nH]2)c1)c1ccccc1Cl,-1,23,3,-33,-5,/,/
CN(C(=O)CN1C(=O)S/C(=C\c2ccc(Cl)cc2)C1=O)C1CCS(=O)(=O)C1 (centres undefined),/,/,7,/,/,/,/
OCC1N=C(c2ccccn2)OC1c1ccccc1 (centres undefined),2,5,2,56*,-4,0,0
Cc1ccc(OC(=O)c2ccncc2)c(C)c1,/,/,7,/,/,/,/
O=C(NC(=S)NNS(=O)(=O)c1ccccc1)c1ccc([N+](=O)[O-])cc1,17,12,-1,76*,6,-33,1
CCOC(=O)CNC(=O)CSc1nnc(-c2ccco2)n1N,0,2,2,51*,-5,1,8
SMILES,Runt-CBFb FRET,Hck-Nef inh,RanGTP-Impb inh,TbHK1 inh,Runt-SMMHC FRET,G6PDH ctr,TbHK1 rescreen
CC(C)N(C(=O)c1ccc(C(=O)Nc2ccc([N+](=O)[O-])cc2)cc1)C(C)C,2,1,7,56*,-2,4,-2
CC1(C)CC(=O)C=C(NNC(=O)c2ccccc2)C1,-1,5,?,-10,3,/,/
Cc1nc(S(=O)(=O)N2CCOCC2)c(C#N)c(C)c1Cl,0,3,-1,55*,1,-8,-5
CCNC(=O)NC(=O)CSc1ccc(NC(C)=O)cc1,-2,5,-4,74*,2,-7,0
O=C(O)CCn1nnc(-c2cccs2)n1,0,0,0,54*,-2,-3,1
CC(=O)Nc1ccc(NC(=O)C2CC(=O)N(c3cccc(C)c3C)C2)cc1 (centres undefined),1,4,1,51*,0,-7,-1
C=CCn1c(SCC(=O)NCC(=O)OCC)nnc1-c1ccccn1,0,9,2,50*,-1,3,1
O=C(NC1CC2CCCC(C1)N2C(=O)NC1CCCCC1)c1ccc(F)cc1 (centres undefined),-2,6,3,65*,1,-8,-3
CCC1=C(OC(=O)N(CC)CC)N2C(=O)OC(=NCC3CC3)[C@]2(C)[C@H]2C1=CC[C@H]1C(=O)N(CC)C(=O)[C@H]12,0,23,-2,-14,-1,/,/
Cc1cccn2c(=O)c3cc(C(=O)N(C)C)n(C)c3nc12,-11,23,-5,-27,-24,/,/
O=C(O)C(Oc1ccc2ccccc2c1)c1ccccc1 (centres undefined),/,/,-1,/,/,/,/
CC(=O)NS(=O)(=O)c1ccc(N2C(=O)c3ccccc3C2=O)cc1,1,11,20*,10,2,/,/
CCOC(=O)NC(NC(=O)OCC)C(=O)c1ccccc1,-1,6,0,65*,0,-5,-1
COCC(C)NC(=O)c1nn(Cc2ccccc2)c(=O)c2ccccc12 (centres undefined),/,/,1,/,/,/,/
O=C1NC(c2ccc(F)cc2)Oc2ccccc21 (centres undefined),/,/,-4,/,/,/,/
Cc1cc(C(=O)NNS(=O)(=O)c2ccc(C(C)(C)C)cc2)nn1C(C)(C)C,-1,7,1,52*,-2,-6,4
Cc1ccc(Cn2c(=N)c(S(=O)(=O)c3ccc(Br)cc3)cc3c(=O)n4ccccc4nc32)cc1,/,/,3,/,/,/,/
CCCCCC(C(=O)O)C(C)CC(=O)NC1CCCCC1 (centres undefined),-1,9,3,63*,-4,-20,-7
CSc1cccc(NC(=O)C2CCCN2S(=O)(=O)c2ccc(Br)s2)c1 (centres undefined),1,1,-1,54*,2,21,14
Cn1c(SCCN2CCCC2)nnc1C1CCN(S(=O)(=O)c2cccc(F)c2)CC1,/,/,2,/,/,/,/
COc1ccccc1C1CC(c2ccco2)=NN1S(C)(=O)=O (centres undefined),3,19,4,-2,4,/,/
O=C(NC(=S)NNS(=O)(=O)c1ccccc1)c1ccccc1[N+](=O)[O-],13,3,-2,65*,7,-22,-1
Cc1n[nH]c(=O)nc1NC(C)c1ccccc1 (centres undefined),1,1,0,51*,-14,-2,2
Cc1ccc(CNC(=O)C2CNc3cc(C)ccc3O2)cc1 (centres undefined),0,3,8,58*,2,-7,16
C[C@@H]1C=CC(=O)O[C@@H]1c1ccc(Cl)cc1,/,/,1,/,/,/,/
